# Screening results (PubChem BioAssay)
# pPAFAH inh – pPAFAH (human) enzyme inhibition. inhibition, % at 3.39 µM. recombinant pPAFAH, FP-rhodamine probe fluorescence polarization. actives 1.5% (n = 330,000). Q13093;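 active = inhibition above the mean inhibition across the screen plus 3 SD, cut at about 25% in these data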;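 note: inhibitors block binding of the rhodamine activity-based probe so polarization drops; 0% = enzyme with DMSO and 100% = wells lacking pPAFAH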
# Target sequence (Q13093 whole entry, looked up): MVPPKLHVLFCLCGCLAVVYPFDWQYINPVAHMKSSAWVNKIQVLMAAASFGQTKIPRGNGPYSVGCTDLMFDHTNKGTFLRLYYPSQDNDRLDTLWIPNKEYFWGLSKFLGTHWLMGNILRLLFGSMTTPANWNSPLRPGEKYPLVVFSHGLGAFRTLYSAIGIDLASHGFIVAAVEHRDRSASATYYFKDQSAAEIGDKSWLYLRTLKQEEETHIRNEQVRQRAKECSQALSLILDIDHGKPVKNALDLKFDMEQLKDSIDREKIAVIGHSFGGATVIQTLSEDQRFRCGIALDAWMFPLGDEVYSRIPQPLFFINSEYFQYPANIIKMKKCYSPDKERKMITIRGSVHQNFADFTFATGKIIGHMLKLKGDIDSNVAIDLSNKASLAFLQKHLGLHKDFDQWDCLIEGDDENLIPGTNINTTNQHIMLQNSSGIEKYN
# PAFAH2 inh – PAFAH2 (human) inhibition; Q99487; recombinant PAFAH2, FP-rhodamine activity probe, fluorescence polarization; inhibition, % at 3.39 µM; actives 0.99% (n = 340,000); AID 492956;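 active = inhibition above the mean over all tested compounds plus 3 SD, cut at about 30% in these data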;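 note: inhibitors block probe labeling of enzyme so polarization drops; 0% = enzyme with DMSO and 100% = wells lacking PAFAH2 protein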
# PAFAH1B3 inh – blocks human PAF acetylhydrolase 1B catalytic subunit 3; Q15102; AID 492972; recombinant PAFAH1B3, FP-rhodamine probe, fluorescence polarization; actives 0.28% (n = 340,000); inhibition, % at 3.39 µM;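 active = inhibition above the screen-wide average of all tested compounds plus 3 SD, cut at about 25% in these data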;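 note: 0% = enzyme with DMSO only and 100% = wells lacking PAFAH1B3 protein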
# NR3A LBD binder – modulates the human NR3A ligand-binding domain; Tm shift relative to glycine control, % at 25 µM; NR3A LBD differential scanning fluorimetry, Tm shift; 0% = protein alone, 100% = glycine-bound protein; actives 2.5% (n = 340,000);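 active = melting temperature shift of at least 10% of the positive control shift, at one fixed dose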
# UCH37 inh – blocks the human deubiquitinase UCH37. Q9Y5K5. purified proteasome/UCH37, Ub-AMC cleavage fluorescence. inhibition, % (test concentration not listed). actives 0.33% (n = 330,000). AID 588478;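 active = mean inhibition over replicate wells above about 20%, limit read from the data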;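 note: 0% = compound-free wells with enzyme and 100% = wells lacking proteasome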
#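 Signal – fluorescence, ex 355 nm, em 460 nm · System – Proteasome-bound UCH37 · Input – 0.15 nM proteasome as dispensed · Timing – 30 min preincubation with enzyme, 25 min cleavage at room temperature · Read-out basis – percent inhibition of cleavage signal versus uninhibited and no-proteasome wells · Medium – Tris-HCl pH 7.4 with ATP-MgCl2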
# PAFAH1B2 inh – PAFAH1B2 (human) inhibition; recombinant PAFAH1B2, FP-rhodamine activity probe, fluorescence polarization; actives 1.2% (n = 340,000); inhibition, % at 3.39 µM; P68402;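 active = inhibition above the mean of all tested compounds plus 3 SD, cut at about 24% in these data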;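 note: 0% = enzyme with DMSO and 100% = wells lacking PAFAH1B2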
# Target sequence (P68402 whole entry, looked up): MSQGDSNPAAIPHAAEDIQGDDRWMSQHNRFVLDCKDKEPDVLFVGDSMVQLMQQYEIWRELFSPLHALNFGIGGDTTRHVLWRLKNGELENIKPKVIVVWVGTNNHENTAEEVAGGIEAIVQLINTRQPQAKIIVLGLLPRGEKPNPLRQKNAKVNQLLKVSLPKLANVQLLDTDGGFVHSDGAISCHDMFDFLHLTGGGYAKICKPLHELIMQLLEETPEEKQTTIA
# The depositor's hits bear a star; . = no result given. Most compounds without a hit are left out; they make up all but 4.8% or so of the library.
SMILES,pPAFAH inh,PAFAH2 inh,PAFAH1B3 inh,NR3A LBD binder,UCH37 inh,PAFAH1B2 inh
O=c1c(-c2ccccc2)c(-c2ccccc2)oc2cc(O)cc(O)c12,1.3,4.3,8.3,19.5*,3.5,21.6
N#Cc1c(SCC(N)=O)nsc1SCc1ccc(Cl)cc1,1.7,-2.6,6.5,-12.5,4.0,29.7*
C[C@H](CO)N1C[C@H](C)[C@@H](CN(C)C(=O)Nc2ccc3c(c2)OCO3)Oc2c(NC(=O)Nc3ccc(C(F)(F)F)cc3)cccc2C1=O,0.3,-8.7,2.6,21.2*,-0.7,27.7*
Cc1ccc(C(=O)CCC(=O)Nc2ccc(Cl)c(S(=O)(=O)Nc3cccc(Cl)c3)c2)cc1,-0.1,1.4,5.0,24.1*,1.9,9.6
COC(=O)c1c(C)[nH]c(C(=O)COC(=O)CCNS(=O)(=O)c2cccc(C(F)(F)F)c2)c1C,32.7*,-0.9,-0.1,-7.0,0.6,-5.7
O=C(COC(=O)C12CC3CC(CC(Cl)(C3)C1)C2)Nc1ccccc1,5.3,59.6*,8.0,-7.0,1.1,35.5*
O=C(NN=C1CCCC1)c1cc(Br)ccc1O,29.5*,4.7,1.4,-2.5,-153.6,2.1
CC(=NNC(=O)c1ccccc1O)c1ccc(N2C(=O)C3CCCCC3C2=O)cc1 (stereo not given),.,.,.,.,8.2,.
COCc1cc(/C=N\NC(=O)Cc2ccc(Cl)cc2)ccc1OC,2.1,0.5,3.1,-2.7,.,1.5
Cc1cc(C(=O)c2ccc(Cl)cc2)c(NC(=O)CCl)s1,1.1,-5.0,4.4,11.6*,4.3,1.3
Cc1nc2cc(N3CCCCC3)c(NC(=O)c3ccncc3)cc2c(=O)n1Cc1ccc(Cl)cc1,-2.2,.,.,.,.,.
O=C(COC(=O)c1ccco1)c1ccc2ccccc2c1,3.8,14.7,-0.3,10.2*,-9.7,1.9
CCOc1ccc(NS(=O)(=O)c2ccc(NC(C)=O)c(OC)c2)cc1,24.7*,-4.9,6.5,1.1,3.4,2.8
COc1ccc(C(CC2OC(=O)c3ccccc32)=NNC(N)=O)cc1 (stereo not given),.,.,.,.,2.3,.
Cc1ccc2c3c(cccc13)-c1ccccc1C2=O,2.4,-10.0,7.8,-12.7,-21.1,0.6
COc1cc(C(C)=O)ccc1OCC(=O)NCC(c1ccc(F)cc1)N1CCOCC1 (stereo not given),28.1*,8.3,2.4,0.8,0.4,0.6
O=C(NN=Cc1ccc(OCC(=O)N2CCCCC2)cc1)c1ccccc1O,.,.,.,.,5.9,.
Cc1cccc(NC(=O)/C=C/c2ccc(Cl)cc2)n1,-3.2,4.3,-7.7,-1.9,1.0,1.0
CCOc1ccc(N(C(C)C(=O)NN=C(C)C(C)(C)C)S(C)(=O)=O)cc1 (stereo not given),.,.,.,.,2.7,.
CCCNC(=O)c1ccc2c(=O)c(O)c(-c3ccc(OC)cc3)[nH]c2c1,13.2,-16.0,13.8,-3.5,-26.2,1.7
O=[N+]([O-])c1ccccc1/C=C/C=Nn1c(-c2ccc(Cl)cc2)n[nH]c1=S,.,.,.,.,2.9,.
Oc1ccc(NCc2ccccc2OCc2ccccc2)cc1,26.5*,7.7,21.4,-10.7,-0.4,3.8
CC(=NNc1nc(C)cc(C)n1)c1ccc(N2CCOCC2)cc1,.,.,.,.,6.4,.
Cc1ccc(S(=O)(=O)N2CCN(CC(=O)NN=C/C=C/c3ccccc3)CC2)cc1,.,.,.,.,7.6,.
O=C(NN=Cc1ccc([N+](=O)[O-])o1)c1ccc2c(c1)OCO2,.,.,.,.,10.8,.
SMILES,pPAFAH inh,PAFAH2 inh,PAFAH1B3 inh,NR3A LBD binder,UCH37 inh,PAFAH1B2 inh
CNC(=S)Nc1cc2oc3ccccc3c2cc1OC,.,-2.7,4.2,18.4*,4.0,-4.5
CCCOc1ccc2c(c1)C(=NN=C(N)N)c1cc(OCCC)ccc1-2,13.9,1.0,10.5,34.1*,5.1,5.8
CCOCCCNC(=O)c1ccc2c(=O)n(Cc3ccc4c(c3)OCO4)c(=S)[nH]c2c1,8.5,-1.5,0.7,0.5,2.6,2.4
C=CCC(CC=C)(NC(=O)c1ccccc1C)c1ccccc1,-4.1,6.2,3.8,-1.1,2.6,24.5*
N/C(=N\OC(=O)c1ccc(Cl)cc1Cl)c1ccccc1,-7.2,-4.7,2.6,-23.9,2.9,12.2
COc1ccc([N+](=O)[O-])cc1NC1CCCCC1,10.0,4.3,7.0,15.5*,5.9,15.7
O=C(Nc1nnc(-c2ccc3c(c2)CCCC3)o1)C1COc2ccccc2O1 (stereo not given),30.9*,2.9,6.7,-12.5,-2.3,-0.1
CC(=NNC(=O)c1cc2ccccc2cc1O)c1cccs1,.,.,.,.,2.9,.
COc1ccc(O[C@H]2C=C[C@@H](c3ccccc3)O[C@@H]2CON=CC[C@@H]2C=C[C@H](OC(C)=O)[C@@H](COC(C)=O)O2)cc1,.,.,.,.,0.8,.
CC1CCCCN1C(=O)COC(=O)C1CCN(S(=O)(=O)c2ccc(Cl)c(C(F)(F)F)c2)CC1 (stereo not given),-0.8,1.7,0.1,20.8*,-0.4,7.1
CCOc1cc(C=Nn2c(C)nc3sc(C)c(C)c3c2=O)ccc1O,.,.,.,.,7.7,.
COc1ccc(/C=N/NC(=O)c2nnn(-c3nonc3N)c2-c2cccs2)cc1OC,2.4,-12.1,2.7,8.5,.,2.4
Cc1ccc(C=NN2CCN(Cc3ccccc3)CC2)cc1,.,.,.,.,1.1,.
CC(=NNC(=O)c1cc(C)[nH]n1)c1ccc(-c2ccccc2)cc1,.,.,.,.,2.9,.
O=C(NCc1ccco1)c1cc2c(s1)CSC2,27.8*,.,.,-2.0,-16.5,.
COc1cc([C@@H]2Oc3cc(C4Oc5cc(O)cc(O)c5C(=O)[C@H]4O)ccc3O[C@H]2CO)ccc1O (stereo not given in full),35.3*,11.3,25.0,-2.1,.,7.8
S=c1[nH]nc(CSCCOc2ccc(Cl)cc2Cl)o1,7.9,3.9,4.5,-6.4,-3.0,33.8*
COc1ccc(S(=O)(=O)N2CCCC2CNC(=O)C(=O)NC2CCCCCC2)cc1 (stereo not given),6.3,0.1,-0.7,16.8*,2.6,1.7
O=C(NNc1cc(Cl)ccc1Cl)c1cccs1,-2.9,.,.,-0.6,1.9,.
CCOc1cc(C=NN2C(=O)NC3(CCCCC3)C2=O)cc(Br)c1O,.,.,.,.,-3.9,.
CCOC(=O)N1CCN(C(=O)c2cc(COc3cccc(C(F)(F)F)c3)on2)CC1,1.5,2.8,4.5,25.0*,-2.8,1.1
O=C(O)c1ccc2c(c1)C1C=CCC1C(c1cc3c(cc1Br)OCO3)N2 (stereo not given),8.0,8.9,3.5,-2.6,1.1,-1.2
Cc1cnc(C(=O)OCC(=O)Nc2ccc(Br)c(C)c2)cn1,-4.0,0.7,-4.1,12.4*,1.3,-2.0
O=C(Nc1cccc(NC(=O)c2cccs2)c1)c1ccc(Br)cc1,-0.1,-2.6,-2.6,12.9*,.,-3.0
Cc1ccc(NC(=O)c2ccc(NCC3CCCO3)c([N+](=O)[O-])c2)cc1Cl (stereo not given),-1.1,2.9,-0.3,-4.2,4.4,4.2
SMILES,pPAFAH inh,PAFAH2 inh,PAFAH1B3 inh,NR3A LBD binder,UCH37 inh,PAFAH1B2 inh
CCOC(=O)C1Nc2ccc(C(F)(F)F)cc2C2c3ccccc3CC12 (stereo not given),-7.3,2.3,0.4,3.2,-9.8,2.5
CC(O)CN1CC(O)=C(c2nc3ccccc3s2)C1=N (stereo not given),5.5,15.3,-3.7,-0.1,-3.4,-2.7
O=C(NC(Nc1nc2ccc([N+](=O)[O-])cc2s1)(C(F)(F)F)C(F)(F)F)c1ccccc1Cl,33.0*,1.8,-3.3,13.0*,4.4,-4.6
O=C(CSc1nc2ccccc2s1)NNC(=S)Nc1ccc(Br)cc1,19.9,3.9,7.1,27.2*,5.1,24.5*
COc1ccc(/C=N/NC(=O)c2nnn(-c3nonc3N)c2CN(C)c2ccccc2)cc1,5.6,-1.5,-3.8,24.1*,.,4.0
CN(C)CC/C=C1/c2ccccc2COc2ccccc21,1.0,.,.,.,.,.
Cc1ccc(C)c(OCCC(=O)OCC(=O)NCc2ccc(F)cc2)c1,29.9*,6.5,6.4,3.5,0.8,3.8
CCCCn1c(NC(=O)c2ccccc2)c(C#N)c2nc3ccccc3nc21,.,55.4*,59.4*,8.3,-125.9,44.4*
CC(Nc1cccc2ccccc12)C(=O)NN=Cc1ccc([N+](=O)[O-])cc1 (stereo not given),.,.,.,.,3.0,.
O=C(NN=Cc1cn[nH]c1-c1ccc(Cl)cc1)c1cccs1,.,.,.,.,-7.7,.
